Test results published in ChEMBL document CHEMBL1123553, “Synthesis and antimalarial and antitumor effects of 2-amino-4-(hydrazino and hydroxyamino)-6-[(aryl)thio]quinazolines” (1987).

Assays:
Assay type in all cases: functional
[1] = test system: L1210; test: Anti tumor activity against L1210 leukemia in tissue culture and the molar concentration required to reduce the number of L1210 cells; details: Mus musculus, L1210, read-out: ID50
Procedure, shortened: (§1)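 L1210 leukemia cells in tissue culture were incubated with the test drug for 2 days and the cell number was then assessed. ID50 is the molar drug concentration that reduces the number of L1210 cells by 50%.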

[2] = test system: Mus musculus; test: Antimalarial activity against Plasmodium berghei strain in mice (Mus musculus) by parentral route and change in mean survival time in days was determined at 160 mg/kg subcutaneous dose
Procedure, shortened: (§2)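 Normal drug-sensitive P. berghei strain in mice. Test agents dissolved or suspended in peanut oil and given as a single sc dose 72 h postinfection, five mice per dose group. ΔMST = mean survival time of treated mice minus that of controls (days). 60-day survivors are excluded from the treated mean and scored as cured. Minimum active response is a 100% increase in MSTT.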

[3] = test system: Mus musculus; test: Antimalarial activity against Plasmodium berghei strain in mice (Mus musculus) by parentral route and change in mean survival time in days was determined at 40 mg/kg subcutaneous dose; procedure, shortened: as §2
[4] = test system: Mus musculus; test: Antimalarial activity against Plasmodium berghei strain in mice (Mus musculus) by parentral route and change in mean survival time in days was determined at 320 mg/kg subcutaneous dose; procedure, shortened: as §2
[5] = test system: Mus musculus; test: Antimalarial activity against Plasmodium berghei strain in mice (Mus musculus) by parentral route and change in mean survival time in days was determined at 80 mg/kg subcutaneous dose; procedure, shortened: as §2
[6] = test system: Mus musculus; test: Antimalarial activity against Plasmodium berghei strain in mice (Mus musculus) by parentral route and change in mean survival time in days was determined at 640 mg/kg subcutaneous dose; procedure, shortened: as §2
[7] = test system: L1210; test: Anti tumor activity against L1210 leukemia in tissue culture and the molar concentration required to reduce the number of L1210 cells by 50% was determined.; details: Mus musculus, L1210, read-out: ID50; procedure, shortened: as §1

## Nc1nc(N)c2cc(S(=O)(=O)c3ccc4ccccc4c3)ccc2n1
[1]
  IC50: 0.11 µM

## CONc1nc(N)nc2ccc(S(=O)(=O)c3ccc4ccccc4c3)cc12
[2]
  Delta MST: 9.1 days
[3]
  Delta MST: 3.9 days
[4]
  Delta MST: 12.7 days
[5]
  Delta MST: 5.7 days

## NNc1nc(N)nc2ccc(Sc3cccc(C(F)(F)F)c3)cc12
[2]
  Delta MST: 6.9 days
[3]
  Delta MST: 0.5 days
[4]
  Delta MST: 11.9 days
[6]
  Delta MST: 15.7 days
[5]
  Delta MST: 3.1 days

## Nc1nc(NO)c2cc(S(=O)(=O)c3ccc4ccccc4c3)ccc2n1
[2]
  Delta MST: 11.1 days
[3]
  Delta MST: 6.1 days
[4]
  Delta MST: 14.1 days
[6]
  Delta MST: 15.3 days
[5]
  Delta MST: 8.9 days

## NNc1nc(N)nc2ccc(S(=O)(=O)c3ccc4ccccc4c3)cc12
[2]
  Delta MST: 2.3 days
[3]
  Delta MST: 0.5 days
[4]
  Delta MST: 3.5 days
[6]
  Delta MST: 4.5 days
[5]
  Delta MST: 1.3 days

## CONc1nc(N)nc2ccc(Sc3cccc(C(F)(F)F)c3)cc12
[7]
  IC50: 24 µM
[2]
  Delta MST: 9.7 days
[3]
  Delta MST: 5.7 days
[5]
  Delta MST: 6.9 days

## CN(N)c1nc(N)nc2ccc(S(=O)(=O)c3ccc4ccccc4c3)cc12
[2]
  Delta MST: 4.3 days
[3]
  Delta MST: 0.5 days
[4]
  Delta MST: 7.1 days
[6]
  Delta MST: 10.7 days
[5]
  Delta MST: 2.3 days

## ONc1nc(NO)c2cc(Sc3cccc(C(F)(F)F)c3)ccc2n1
[2]
  Delta MST: 9.7 days
[3]
  Delta MST: 1.7 days
[4]
  Delta MST: 10.7 days
[5]
  Delta MST: 3.1 days

## CN(N)c1nc(N)nc2ccc(Sc3cccc(C(F)(F)F)c3)cc12
[2]
  Delta MST: 12.3 days
[3]
  Delta MST: 5.7 days
[5]
  Delta MST: 8.9 days

## Nc1nc(NO)c2cc(Sc3cccc(C(F)(F)F)c3)ccc2n1
[2]
  Delta MST: 8.1 days
[3]
  Delta MST: 3.5 days
[4]
  Delta MST: 10.3 days
[5]
  Delta MST: 5.1 days

## O=S(=O)(c1ccc2ccccc2c1)c1ccc2nc(NO)nc(NO)c2c1
[2]
  Delta MST: 5.9 days
[3]
  Delta MST: 1.1 days
[4]
  Delta MST: 8.1 days
[6]
  Delta MST: 10.7 days
[5]
  Delta MST: 3.3 days
